Results from different studies.
Lines come from different studies, so protocols differ.
Target: Dual specificity tyrosine-phosphorylation-regulated kinase 1B (DYRK1B, Homo sapiens, UniProt Q9Y463)

Structure (SMILES) | assay | conditions | measurement | result
O=C(O)c1ccc2c(c1)nc(NCc1ccccc1)c1ncncc12 | enzyme activity, inhibitor, radiometric | 1 µM | remaining activity | 124%
CC(=O)N1CCC(c2ccc(C(=O)NC(=N)N)cc2C(F)(F)F)CC1 | cell-free assay, competition with immobilised ligand | 1 µM | remaining binding | 45%
Cn1cncc1C1=CN(c2ncnc3[nH]cnc23)CCS1 | enzyme activity, inhibitor, radiometric | 2 µM | inhibition | 95.3%
Cc1cc(NC(=O)c2cccc3cc(-c4cccc5[nH]nc(N)c45)ccc23)ccc1F | enzyme activity, inhibitor | 0.1 µM | activity vs control | 95%
CCCS(=O)(=O)Nc1ccc(F)c(C(=O)c2c[nH]c3ncc(-c4ccc(Cl)cc4)cc23)c1F | enzyme activity, inhibitor | 1 µM | inhibition | < 20%
CC/C(=N\NC(=O)NCc1cccc(O)c1)c1ccc(O)c(C)c1O | enzyme activity, inhibitor | 0.1 µM | inhibition | -5.1%
O=C(CSc1nc2nccnc2c(=O)n1CCc1ccccc1)Nc1nccs1 | enzyme activity, inhibitor | 10 µM | inhibition | -3%
CSc1cccnc1N1CCN(Cc2nc3ccccc3[nH]2)CC1 | cell-free assay, competition with immobilised ligand | 1 µM | remaining binding | 91%
O=C(O)c1ccc2c(c1)nc(Nc1ccccc1)c1ncncc12 | enzyme activity, inhibitor, radiometric | 1 µM | remaining activity | 62%
CN(C)C(=O)Cn1cc(-c2nc([C@@](C)(c3ccc(-c4cnc(N)nc4)cc3)C3CC3)no2)cn1 | cell-free assay, competition with immobilised ligand | 1 µM | remaining binding | 98%
COc1cc2ncnc(Nc3ccc(Oc4ccccc4)cc3C)c2cc1OC | enzyme activity, inhibitor | 1 µM | inhibition | 0%
COc1cccc(CCNc2nc3cc(C(=O)O)ccc3c3cnccc23)c1 | enzyme activity, inhibitor, radiometric | 1 µM | remaining activity | 123%
CCC(=N\O)/C(C)=C/c1ccc(F)cc1 | cell-free assay, competition with immobilised ligand | 1 µM | remaining binding | 57%
O=C(O)c1ccc2c(c1)nc(Nc1ccc3ccccc3c1)c1ncncc12 | enzyme activity, inhibitor, radiometric | 1 µM | remaining activity | 41%
O=C(N1CCS(=O)(=O)CC1)N1C[C@H](c2ccc(OC(F)(F)F)cc2)C[C@H](c2nc(C3CC3)no2)C1 | cell-free assay, competition with immobilised ligand | 1 µM | remaining binding | 93%
